This excerpt belongs to a sample that is enriched for hits.
S1P4 agonist: agonists of human S1P4 receptor. O95977. activation, % at 4.98 µM. actives 0.35% (n = 220,000). AID 1509. S1P4-expressing cell line, agonist reporter assay; in the data active means activation above about 11%
L major viab: reduces viability of Leishmania major promastigotes | inhibition, % at 10 µM | actives 9% (n = 200,000) | resazurin fluorescence viability | AID 1063; in the data active means inhibition above about 50%;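 further: promastigotes grown with compound for 44 hours at 28 °C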
S1P3 antagonist: antagonists of human S1P3 receptor. AID 485. Q99500. actives 0.27% (n = 170,000). CHO S1P3 NFAT-BLA reporter, FRET fluorescence, antagonist mode. inhibition, % at 4.98 µM;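 active means inhibition above the plate cutoff, the mean inhibition of test wells on that plate plus 3 SD, cut at about 28% in these data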;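 further: cells challenged with S1P at its EC80 of 0.8 µM; blue over green emission ratio from cleaved BLA substrate after 4 h stimulation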
Mdm2 ligase inh: blocks human Mdm2 ubiquitin ligase activity | Q00987 | cell-based MDM2 ubiquitination luciferase reporter, 2 h; 0 = plate control, 100 = twice control, blank-subtracted | signal enhancement, % at 5 µM | actives 0.11% (n = 210,000);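 active means signal enhancement of 30% or more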;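 further: luminescence tracks abundance of the self-degrading MDM2-luciferase fusion protein; higher signal means inhibition of MDM2 E3 ligase activity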
Target sequence (Q00987 whole entry, looked up, the tested form may be a part): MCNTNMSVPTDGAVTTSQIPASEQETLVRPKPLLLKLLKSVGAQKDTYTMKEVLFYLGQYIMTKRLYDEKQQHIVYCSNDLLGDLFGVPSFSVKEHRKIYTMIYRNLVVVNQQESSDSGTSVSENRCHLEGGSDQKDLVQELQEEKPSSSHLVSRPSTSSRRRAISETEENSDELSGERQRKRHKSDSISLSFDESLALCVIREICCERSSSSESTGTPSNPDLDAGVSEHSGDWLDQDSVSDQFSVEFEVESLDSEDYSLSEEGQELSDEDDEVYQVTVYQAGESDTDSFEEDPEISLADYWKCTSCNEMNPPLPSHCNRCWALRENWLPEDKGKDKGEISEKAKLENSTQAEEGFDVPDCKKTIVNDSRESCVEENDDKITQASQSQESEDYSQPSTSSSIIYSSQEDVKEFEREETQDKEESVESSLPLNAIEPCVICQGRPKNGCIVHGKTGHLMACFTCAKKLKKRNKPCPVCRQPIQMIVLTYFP
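Timing – 2 h compound exposure at 37 °C · Assay system – mammalian cells stably expressing self-ubiquitinating, self-degrading MDM2 E3–luciferase fusion · Amount – 2000 cells seeded into each well · Measure – % luminescence enhancement versus blank-corrected plate control mean · Measured by – SteadyLite luminescence, 15 min reagent step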
S1P4 antag: blocks the human S1P4 receptor. AID 1510. S1P4-expressing cells, antagonist mode, reporter read-out. actives 0.26% (n = 220,000). inhibition, % at 4.98 µM; in the data active means inhibition above about 29%
Numbers stand for hits; i = inactive; nt = not tested or not shown.

SMILES	S1P4 agonist	L major viab	S1P3 antagonist	Mdm2 ligase inh	S1P4 antag
CC1CC(C)CN(CC(O)COCCOc2ccc(Br)cc2)C1 (stereo not given)	i	92	i	i	i
FC(F)Oc1ccc(NC(=S)N2CCN(Cc3ccccc3)CC2)cc1	i	79.5	i	i	i
COc1ccc(-c2cc(C#N)nc(N3CCN(C)CC3)n2)cc1	i	i	i	i	i
S=C(Nc1ccccc1Cl)NC1CCC(NC(=S)Nc2ccccc2Cl)CC1 (stereo not given)	i	i	i	i	i
CC(c1ccccc1)N1CCC(CNC(=S)Nc2cccc(Cl)c2)C1 (stereo not given)	i	95	i	nt	i
Cc1cccc(N(CC(=O)N/N=C/c2cc([N+](=O)[O-])ccc2Cl)S(C)(=O)=O)c1C	i	86	nt	i	i
CN1CCN(c2cc3c(c4c2[nH]c2ccccc24)C(=O)CC(C)(C)C3)CC1	i	95	i	i	i
CCOc1ccc(CCNC(=O)COC(=O)/C=C/c2ccc(OCC#N)c(OC)c2)cc1OCC	i	i	i	i	i
COc1cc2nc(N(C)CCCNC(=O)C3CCCO3)nc(N)c2cc1OC (stereo not given)	i	nt	i	nt	i
CCC(c1nnnn1C(C)(C)C)N(Cc1cccs1)Cc1cc2cc(C)c(C)cc2n2nnnc12 (stereo not given)	i	78.3	nt	nt	i
CCN(CC)S(=O)(=O)c1cc(NC(=O)COC(=O)c2sc3ccccc3c2Cl)ccc1C	i	50	i	i	i
S=C(Nc1ccc2c(c1)OCO2)NC1CCN(Cc2ccccc2)CC1	i	97.5	nt	i	i
Cc1ccc(-n2nnnc2-c2cnoc2-c2cccc(F)c2)cc1	i	i	nt	i	i
CCOc1cc(C(=O)N2CCN(C/C=C/c3ccccc3)CC2)cc(OCC)c1OCC	i	65.9	nt	i	i
CC(C)(C)n1nnnc1C(c1ccc(C(F)(F)F)cc1)N(Cc1ccccc1)Cc1ccco1 (stereo not given)	i	i	nt	i	i
CC1CCN(c2nnc(-c3cccs3)c3ccccc23)CC1	i	i	i	i	i
Cc1ccc(NS(=O)(=O)c2cc(C(=O)NCCSc3ccc(C)cc3)ccc2C)cc1	i	100	nt	i	i
C=C(C)c1nc(N)nc(N)n1	i	i	i	i	i
N#CCN1CCC(c2cc(-c3ccco3)n[nH]2)CC1	i	i	i	i	i
Cc1cc(Cl)c(S(=O)(=O)N2CCN(c3cccc(C)c3C)CC2)cc1OCC(N)=O	i	95	nt	i	i
Cc1cccc(/C=N/NC(=O)c2cc(-c3cccnc3)nc3c2c(C)nn3-c2ccccc2)c1	i	62	i	i	i
O=C(NCCN1CCc2ccccc2C1)C1CCN(S(=O)(=O)N2CCCCC2)CC1	i	81	i	i	i
Cc1c(N=Nc2c(-c3ccc([N+](=O)[O-])cc3)[nH]n(C(N)=S)c2=O)cccc1[N+](=O)[O-]	i	65	i	i	i
COc1cc([C@H]2[C@@H]3CCCC[C@]3(O)CCN2CC(=O)Nc2ccc(C)cc2C)ccc1O	i	65	i	i	i
S=C(Nc1ccc(Cl)cc1Cl)NC1CCN(Cc2ccccc2)CC1	i	92.4	i	i	i
SMILES	S1P4 agonist	L major viab	S1P3 antagonist	Mdm2 ligase inh	S1P4 antag
O=C(Cc1ccc(-c2ccccc2)cc1)NCCN1CCOCC1	i	i	i	i	i
Cc1cc(C)c2c(=O)n(CC(=O)N3CCC(Cc4ccccc4)CC3)sc2n1	i	78	i	i	i
COc1ccc(OC)c(NC(=O)COC(=O)/C=C/c2c(C)nn(C3CCS(=O)(=O)C3)c2Cl)c1 (stereo not given)	i	i	nt	i	i
Cc1nn(-c2cc(N3CCCCCC3)ccc2[N+](=O)[O-])c(=O)c2ccccc12	i	i	nt	i	i
COc1ccc(S(=O)(=O)Cc2ccc(C(=O)N3CCN(C4CCCCC4)CC3)o2)cc1	i	99	i	i	i
CN(C)c1ccc(CC(=O)c2nc3ccccc3s2)cc1	i	i	i	i	i
CCOc1ccccc1C(=O)Nc1cc(Cl)ccc1O	i	79.4	i	i	i
Cn1ccnc1SCC(=O)Nc1cc(S(=O)(=O)N2CCOCC2)ccc1Cl	i	61.7	i	i	i
COc1ccc(CCn2c(-c3cc([N+](=O)[O-])cc([N+](=O)[O-])c3)nc3nc4ccccc4nc32)cc1OC	i	80	i	i	i
O=C1c2ccccc2C(=O)c2c1oc(C(F)(F)F)c2C(=O)c1ccccc1	i	99	nt	i	i
Cc1ccc(S(=O)(=O)NCCSc2nnnn2-c2ccc(C(N)=O)cc2)cc1	i	i	i	i	i
CSc1ccc(CN2CCN(C3CCCC3)C(CCO)C2)cc1 (stereo not given)	i	62.2	i	i	i
CN(C)c1ccc(C(=O)c2ccccc2)cc1	i	i	nt	i	i
Cc1cccnc1NC(=O)c1csnn1	i	nt	i	i	i
O=C(Cn1c(NCCCO)nc2ccccc21)c1cccs1	i	i	i	nt	i
Cc1ccc(NS(=O)(=O)c2ccc(C(=O)N3CCN(c4ncccn4)CC3)cc2)cc1	i	i	i	i	i
O=C(/C=C/c1cn(-c2ccccc2)nc1-c1cccnc1)N1CCCC1	i	i	i	i	i
Cc1ccc(/C=C/C(=O)c2ccccc(=O)c2O)c(C)c1	i	81	i	i	i
CCOc1ccc(N2CC(C(=O)Nc3ccccc3F)CC2=O)cc1 (stereo not given)	i	i	nt	i	i
COc1ccc(CCn2c(-c3cc([N+](=O)[O-])cc([N+](=O)[O-])c3)nc3nc4ccccc4nc32)cc1	i	89	i	i	i
O=C(CCCN1C(=O)c2ccccc2C1=O)Nc1ccc2c(c1)OCCO2	i	i	i	i	i
COc1ccc(O)c(/C=N/NC(=O)c2ccc(CSc3nc(C)cc(C)n3)cc2)c1	i	99	i	i	i
COc1ccc(-c2nnc(SCC(=O)NCc3ccco3)o2)cc1	i	i	i	i	i
CC1CCCN(CCCOc2ccc([N+](=O)[O-])cc2)C1 (stereo not given)	i	89	i	i	i
CC(C)NCCOCCOc1ccccc1F	i	i	nt	i	i
SMILES	S1P4 agonist	L major viab	S1P3 antagonist	Mdm2 ligase inh	S1P4 antag
O=C(CNS(=O)(=O)c1ccc(Br)s1)NCC1COc2ccccc2O1 (stereo not given)	i	59	i	i	i
COc1ccccc1N1CCN(C(=O)c2ccc3nc[nH]c3c2)CC1	i	i	i	i	i
COCCNCC1C(Oc2ccc(Cl)cc2)C(=O)N1c1ccccc1C (stereo not given)	i	i	i	i	i
c1ccc2c(c1)oc1c(NCC3CCCO3)ncnc12 (stereo not given)	i	i	nt	i	i
C=CCC1(CC=C)CCCN1Cc1nc(COc2ccccc2)no1	i	nt	i	i	i
COc1ccc(-c2nnc(SCc3c(C)noc3C)o2)cc1	i	i	i	i	i
CCOC(=O)C1CCCN(C2CCN(Cc3nc(Cc4ccccc4)no3)CC2)C1 (stereo not given)	i	i	i	i	i
CCS(=O)(=O)c1ccc(OC)c(N=Nc2ccc(O)c3ncccc23)c1	i	100	i	i	i
COC(=O)[C@H](C)NC(=O)NC1CCN(Cc2ccccc2)CC1	i	i	nt	nt	i
CCN1CCN(CC(=O)Nc2sc3c(c2C#N)CCC(C)C3)CC1 (stereo not given)	i	100.4	i	i	i
